From ChEMBL document CHEMBL4706620, “Design, synthesis, biological activity evaluation of 3-(4-phenyl-1H-imidazol-2-yl)-1H-pyrazole derivatives as potent JAK 2/3 and aurora A/B kinases multi-targeted inhibitors” (Eur J Med Chem, 2021)

Assays:
[1] = target: Tyrosine-protein kinase JAK2 (Homo sapiens, UniProt O60674); assay: Inhibition of JAK2 (unknown origin) incubated for 40 mins in presence of ATP by Kinase-glo luminescence assay
[2] = target: T1, Tyrosine-protein kinase JAK3 (Homo sapiens, UniProt P52333); assay: Inhibition of JAK3 (unknown origin) incubated for 40 mins in presence of ATP by Kinase-glo luminescence assay
T1 sequence (P52333 whole entry): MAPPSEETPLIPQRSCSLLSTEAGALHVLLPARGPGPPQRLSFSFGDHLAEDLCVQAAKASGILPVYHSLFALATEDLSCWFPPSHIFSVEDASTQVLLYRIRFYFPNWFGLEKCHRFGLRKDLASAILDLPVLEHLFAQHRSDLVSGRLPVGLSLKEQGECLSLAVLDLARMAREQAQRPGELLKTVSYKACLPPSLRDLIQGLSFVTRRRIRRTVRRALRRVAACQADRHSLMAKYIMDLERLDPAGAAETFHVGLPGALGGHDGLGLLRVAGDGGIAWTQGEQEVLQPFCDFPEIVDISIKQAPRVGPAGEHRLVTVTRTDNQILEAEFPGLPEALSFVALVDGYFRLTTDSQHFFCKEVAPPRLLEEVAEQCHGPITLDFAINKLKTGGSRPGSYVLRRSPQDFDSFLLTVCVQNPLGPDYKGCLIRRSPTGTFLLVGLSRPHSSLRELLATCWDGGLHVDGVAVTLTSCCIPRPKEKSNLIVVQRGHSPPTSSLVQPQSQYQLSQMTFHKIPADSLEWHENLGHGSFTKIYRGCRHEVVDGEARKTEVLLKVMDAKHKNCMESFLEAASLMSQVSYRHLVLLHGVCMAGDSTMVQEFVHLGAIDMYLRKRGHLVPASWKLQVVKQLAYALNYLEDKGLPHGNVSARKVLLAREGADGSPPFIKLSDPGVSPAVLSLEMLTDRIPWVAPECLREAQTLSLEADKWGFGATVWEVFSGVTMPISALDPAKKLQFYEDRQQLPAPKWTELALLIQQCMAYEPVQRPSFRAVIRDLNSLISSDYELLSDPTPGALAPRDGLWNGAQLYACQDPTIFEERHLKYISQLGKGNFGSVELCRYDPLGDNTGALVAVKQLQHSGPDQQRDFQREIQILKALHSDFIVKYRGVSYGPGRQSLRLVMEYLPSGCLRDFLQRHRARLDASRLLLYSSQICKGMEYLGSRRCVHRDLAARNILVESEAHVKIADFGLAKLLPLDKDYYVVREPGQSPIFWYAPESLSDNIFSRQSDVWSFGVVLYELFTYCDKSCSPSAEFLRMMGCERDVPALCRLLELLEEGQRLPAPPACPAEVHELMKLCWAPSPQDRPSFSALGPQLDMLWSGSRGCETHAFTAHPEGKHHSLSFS

Aurora kinase A = target: T2, Aurora kinase A (Homo sapiens, UniProt O14965); assay: Inhibition of Aurora A (unknown origin) incubated for 40 mins in presence of ATP by Kinase-glo luminescence assay
T2 sequence (O14965 whole entry): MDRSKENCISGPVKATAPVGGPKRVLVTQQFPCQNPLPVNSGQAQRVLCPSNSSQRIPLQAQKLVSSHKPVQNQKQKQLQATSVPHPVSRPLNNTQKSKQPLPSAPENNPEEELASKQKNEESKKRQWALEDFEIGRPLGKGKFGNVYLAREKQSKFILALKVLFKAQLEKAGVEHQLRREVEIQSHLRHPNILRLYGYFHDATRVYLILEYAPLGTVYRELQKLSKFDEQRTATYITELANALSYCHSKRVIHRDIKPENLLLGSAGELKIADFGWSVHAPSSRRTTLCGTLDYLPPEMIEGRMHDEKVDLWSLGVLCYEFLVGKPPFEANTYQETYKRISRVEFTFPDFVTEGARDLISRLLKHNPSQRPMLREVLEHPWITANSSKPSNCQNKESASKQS

Aurora kinase B = Aurora kinase B (Homo sapiens, UniProt Q96GD4); assay: Inhibition of Aurora B (unknown origin) incubated for 40 mins in presence of ATP by Kinase-glo luminescence assay
Procedure, shortened: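 Kinase reaction at 30 °C for 40 min in 40 mM Tris pH 7.4, 10 mM MgCl2, 0.1 mg/ml BSA, 1 mM DTT, 10 µM ATP, kinase plus substrate; compounds added from 10% DMSO dilutions (1% DMSO final). Remaining ATP measured by Kinase-Glo Plus luminescence; IC50 from nonlinear regression, normalized dose-response fit.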

K562 [3] = assay: Antiproliferative activity against human K562 cells assessed as reduction in cell growth measured after 72 hrs by CCK8 assay; format: functional, cell-based; details: K562, 72 h
HCT-116 [4] = assay: Antiproliferative activity against human HCT116 cells assessed as reduction in cell growth measured after 72 hrs by CCK8 assay; format: functional, cell-based; details: HCT-116, 72 h
Homo sapiens [5] = species on record: Homo sapiens; assay: Selectivity for JAK2 (unknown origin) over Aurora B (unknown origin)
Homo sapiens [6] = species on record: Homo sapiens; assay: Selectivity for JAK3 (unknown origin) over Aurora B (unknown origin)
Homo sapiens [7] = species on record: Homo sapiens; assay: Selectivity for JAK2 (unknown origin) over Aurora A (unknown origin)
Homo sapiens [8] = species on record: Homo sapiens; assay: Selectivity for JAK3 (unknown origin) over Aurora A (unknown origin)
K562 [9] = assay: Cell cycle arrest in human K562 cells assessed as accumulation of diploid cells at G2 phase at 10 uM incubated for 48 hrs by propidium iodide staining based flow cytometric analysis (reference value: 7.73 %); format: functional
K562 [10] = assay: Cell cycle arrest in human K562 cells assessed as accumulation of diploid cells at S phase at 10 uM incubated for 48 hrs by propidium iodide staining based flow cytometric analysis (reference value: 35.94 %); format: functional
HCT-116 [11] = assay: Cell cycle arrest in human HCT116 cells assessed as accumulation of diploid cells at G1 phase at 10 uM incubated for 48 hrs by propidium iodide staining based flow cytometric analysis (reference value: 77.62 %); format: functional
HCT-116 [12] = assay: Cell cycle arrest in human HCT116 cells assessed as accumulation of diploid cells at G2 phase at 10 uM incubated for 48 hrs by propidium iodide staining based flow cytometric analysis (reference value: 10.46 %); format: functional
HCT-116 [13] = assay: Cell cycle arrest in human HCT116 cells assessed as accumulation of diploid cells at S phase at 10 uM incubated for 48 hrs by propidium iodide staining based flow cytometric analysis (reference value: 11.92 %); format: functional
HCT-116 [14] = assay: Cell cycle arrest in human HCT116 cells assessed as accumulation at […] phase at 10 uM incubated for 48 hrs by propidium iodide staining based flow cytometric analysis (reference value: 2.01 %); format: functional

Tyrosine-protein kinase JAK2, sequence (O60674 whole entry): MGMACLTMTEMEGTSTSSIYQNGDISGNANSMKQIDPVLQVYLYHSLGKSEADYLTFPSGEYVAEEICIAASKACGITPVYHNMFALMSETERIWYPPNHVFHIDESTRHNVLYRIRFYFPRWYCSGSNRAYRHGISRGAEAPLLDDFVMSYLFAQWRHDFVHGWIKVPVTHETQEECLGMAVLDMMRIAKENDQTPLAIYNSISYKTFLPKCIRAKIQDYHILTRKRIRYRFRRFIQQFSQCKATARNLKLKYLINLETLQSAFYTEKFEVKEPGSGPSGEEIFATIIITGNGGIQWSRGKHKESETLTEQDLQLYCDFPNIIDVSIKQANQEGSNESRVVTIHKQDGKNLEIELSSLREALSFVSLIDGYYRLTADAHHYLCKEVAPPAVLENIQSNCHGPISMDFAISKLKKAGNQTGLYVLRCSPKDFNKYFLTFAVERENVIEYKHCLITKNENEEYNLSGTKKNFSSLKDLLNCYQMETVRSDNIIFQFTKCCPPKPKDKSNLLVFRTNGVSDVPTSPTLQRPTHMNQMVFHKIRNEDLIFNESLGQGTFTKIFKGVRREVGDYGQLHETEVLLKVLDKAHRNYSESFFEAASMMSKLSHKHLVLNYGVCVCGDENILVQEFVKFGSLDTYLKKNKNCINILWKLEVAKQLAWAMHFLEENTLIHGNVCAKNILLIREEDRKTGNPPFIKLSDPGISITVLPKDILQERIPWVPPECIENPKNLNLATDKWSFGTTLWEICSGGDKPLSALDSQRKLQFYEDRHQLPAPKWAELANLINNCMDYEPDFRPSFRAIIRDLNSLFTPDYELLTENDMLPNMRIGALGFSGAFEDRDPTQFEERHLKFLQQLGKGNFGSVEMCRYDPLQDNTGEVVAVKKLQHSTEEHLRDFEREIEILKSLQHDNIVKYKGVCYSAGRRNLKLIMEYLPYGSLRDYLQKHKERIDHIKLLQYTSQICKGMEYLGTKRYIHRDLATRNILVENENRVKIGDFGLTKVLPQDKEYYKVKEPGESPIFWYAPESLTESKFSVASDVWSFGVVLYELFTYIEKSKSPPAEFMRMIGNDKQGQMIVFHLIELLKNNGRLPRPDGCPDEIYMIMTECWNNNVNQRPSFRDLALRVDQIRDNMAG
Aurora kinase B, sequence (Q96GD4 whole entry): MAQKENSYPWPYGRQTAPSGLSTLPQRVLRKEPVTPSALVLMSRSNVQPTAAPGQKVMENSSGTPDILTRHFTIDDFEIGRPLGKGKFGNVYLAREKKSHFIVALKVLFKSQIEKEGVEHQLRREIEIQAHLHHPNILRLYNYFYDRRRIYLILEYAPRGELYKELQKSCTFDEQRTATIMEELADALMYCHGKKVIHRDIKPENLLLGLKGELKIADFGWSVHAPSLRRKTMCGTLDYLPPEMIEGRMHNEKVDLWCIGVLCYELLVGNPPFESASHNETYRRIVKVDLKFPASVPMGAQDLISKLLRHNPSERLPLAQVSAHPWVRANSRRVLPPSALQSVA

For `COc1ccc(C(=O)Nc2c[nH]nc2-c2nc(-c3ccc(CN4CCOCC4)cc3)c[nH]2)cc1`, the IC50 [1] was 14 nM, the IC50 [2] was 24 nM and the IC50 (Aurora kinase A) was 359 nM. It also gave an IC50 (Aurora kinase B) of over 1000 nM, an IC50 (K562 [3]) of 5650 nM and an IC50 (HCT-116 [4]) of over 10000 nM. For the same compound, the Selectivity ratio (Homo sapiens [5]) was 20, the Selectivity ratio (Homo sapiens [6]) was 20 and the Selectivity ratio (Homo sapiens [7]) was 20. For the same compound, the Selectivity ratio (Homo sapiens [8]) was 20.

With `CSc1nc(Cl)c(C)c(Nc2c[nH]nc2-c2ncc(-c3ccc(OCCCN4CCOCC4)cc3)[nH]2)n1` the IC50 (K562 [3]) was 9880 nM and the IC50 (HCT-116 [4]) was 16100 nM.

For `O=C(Nc1c[nH]nc1-c1nc(-c2ccc(CN3CCCCC3)cc2)c[nH]1)c1cccc(Cl)c1`, the IC50 [1] was 16 nM, the IC50 [2] was 13 nM and the IC50 (Aurora kinase A) was 1130 nM. It also gave an IC50 (K562 [3]) of 2500 nM, an IC50 (HCT-116 [4]) of over 10000 nM and a Selectivity ratio (Homo sapiens [5]) of 20. The Selectivity ratio (Homo sapiens [6]) was 20, the Selectivity ratio (Homo sapiens [7]) was 20 and the Selectivity ratio (Homo sapiens [8]) was 20.

Compound `COc1ccc(C(=O)Nc2c[nH]nc2-c2nc(-c3ccc(CN4CCCCC4)cc3)c[nH]2)cc1` has an IC50 (Aurora kinase A) of 1520 nM, an IC50 (K562 [3]) of over 10000 nM and an IC50 (HCT-116 [4]) of over 10000 nM.

For `O=C(Nc1c[nH]nc1-c1nc2ccc(CN3CCOCC3)cc2[nH]1)NC1CC1` [AT-9283], the IC50 (Aurora kinase B) was 62 nM, the Activity (K562 [9]) was 14.99% and the Activity (K562 [10]) was 32.31%. For the same compound, the Activity (HCT-116 [11]) was 66.56%, the Activity (HCT-116 [12]) was 25.19% and the Activity (HCT-116 [13]) was 8.24%. For the same compound, the Activity (HCT-116 [14]) was 1.98%.

Compound `Cc1nc(Cl)cc(Nc2c[nH]nc2-c2nc(-c3ccc(CN4CCOCC4)cc3)c[nH]2)n1` has an IC50 [1] of 8 nM, an IC50 [2] of 23 nM and an IC50 (Aurora kinase A) of 145 nM. It also gave an IC50 (K562 [3]) of 10000 nM and an IC50 (HCT-116 [4]) of over 10000 nM.

`O=C(Nc1c[nH]nc1-c1nc(-c2ccc(CN3CCOCC3)cc2)c[nH]1)c1ccc([N+](=O)[O-])cc1` was tested, and the IC50 [1] was 1180 nM, the IC50 (Aurora kinase A) was 466 nM and the IC50 (Aurora kinase B) was 650 nM. For the same compound, the IC50 (K562 [3]) was 4340 nM and the IC50 (HCT-116 [4]) was 5210 nM.

`O=C(Nc1c[nH]nc1-c1nc(-c2ccc(CN3CCCCC3)cc2)c[nH]1)c1ccc(Cl)cc1` showed an IC50 (Aurora kinase A) of 2060 nM, an IC50 (K562 [3]) of over 10000 nM and an IC50 (HCT-116 [4]) of 1590 nM.

`O=C(Nc1c[nH]nc1-c1nc(-c2ccc(CN3CCOCC3)cc2)c[nH]1)c1ccccc1` showed an IC50 (K562 [3]) of over 10000 nM and an IC50 (HCT-116 [4]) of over 10000 nM.

For `O=C(Nc1c[nH]nc1-c1nc(-c2ccc(CN3CCOCC3)cc2)c[nH]1)c1ccc(Cl)cc1`, the IC50 [2] was 64 nM, the IC50 (Aurora kinase A) was 2510 nM and the IC50 (K562 [3]) was 2630 nM. For the same compound, the IC50 (HCT-116 [4]) was over 10000 nM.
